Published values of several laboratories.
Each line is one published result; the experiments were not run side by side. Converted amounts (≈) assume the structure as drawn.

| SMILES | organism | test | test system | setting | endpoint | value |
| --- | --- | --- | --- | --- | --- | --- |
| NNC(=O)c1ccncc1 | Mycolicibacterium smegmatis | microbial growth | – | – | MIC90 | 17.7 µM |
| N#CC(=C1C=CC(=NOC(=O)OCc2ccccc2)C=C1)c1ccccc1 | Candida tropicalis | microbial growth, broth dilution | ATCC13803 | 48 h | MIC | 128 µg/mL |
| OC(Cn1cncn1)(Cn1cncn1)c1ccc(F)cc1F | Candida tropicalis | microbial growth, broth dilution | – | – | MIC | 8 µg/mL |
| CC(=O)ON=C1C=CC(=C(C#N)c2ccccc2)C=C1 | Candida tropicalis | microbial killing, broth dilution | ATCC13803 | 48 h | MFC | 4 µg/mL (≈ 15.1 µM) |
| C[C@@H]1[C@H](O)[C@@H](C)/C=C/C=C/C=C/C=C/C=C/C=C/C=C/[C@H](O[C@@H]2O[C@H](C)[C@@H](O)[C@H](N)[C@@H]2O)C[C@@H]2O[C@](O)(C[C@@H](O)C[C@@H](O)[C@H](O)CC[C@@H](O)C[C@@H](O)CC(=O)O[C@H]1C)C[C@H](O)[C@H]2C(=O)O | Candida tropicalis | microbial growth, broth dilution | CGMCC2 | 48 h | MIC | < 0.25 µM |
| C=C[C@]1(C)C[C@@H](OC(=O)CS[C@@H]2C[C@H]3CC[C@@H](C2)N3C)[C@]2(C)[C@H](C)CC[C@]3(CCC(=O)[C@H]32)[C@@H](C)[C@@H]1O | Streptococcus agalactiae | microbial growth | – | clinical isolate | MIC90 | 0.0312 µg/mL |
| CO[C@H]1/C=C/O[C@@]2(C)Oc3c(C)c(O)c4c(O)c(c(/C=N/N5CCN(C)CC5)c(O)c4c3C2=O)NC(=O)/C(C)=C\C=C\[C@H](C)[C@H](O)[C@@H](C)[C@@H](O)[C@@H](C)[C@H](OC(C)=O)[C@@H]1C | Mycolicibacterium smegmatis | microbial growth | – | – | MIC90 | 1.52 µM |
| CC(=O)NC[C@H]1CN(c2ccc(N3CCOCC3)c(F)c2)C(=O)O1 | Streptococcus viridans | microbial growth | – | clinical isolate | MIC90 | 1 µg/mL |
| CC(=O)N1CCN(c2ccc(OCC3COC(Cn4ccnc4)(c4ccc(Cl)cc4Cl)O3)cc2)CC1 (stereo not shown) | Candida tropicalis | microbial growth, broth dilution | CGMCC2 | 48 h | MIC | 1 µM |
| C[C@@H]1[C@H](O)[C@@H](C)/C=C/C=C/C=C/C=C/C=C/C=C/C=C/[C@H](O[C@@H]2O[C@H](C)[C@@H](O)[C@H](N)[C@@H]2O)C[C@@H]2O[C@](O)(C[C@@H](O)C[C@@H](O)[C@H](O)CC[C@@H](O)C[C@@H](O)CC(=O)O[C@H]1C)C[C@H](O)[C@H]2C(=O)O | Candida tropicalis | microbial growth, broth dilution | ATCC13803 | 48 h | MIC | 32 µg/mL |
